Experimental findings from ChEMBL document CHEMBL1123133, “1H-2-Benzopyran-1-one derivatives, microbial products with pharmacological activity. Conversion into orally active derivatives with antiinflammatory and antiulcer activities” (J Med Chem, 1985) are described below.

In series [1] the test system is Rattus norvegicus. The series is described as follows: Concentration detected in blood of rat 3 hr after an oral dose of 200 mg/kg; ND is Not Detected. The format is ADME, organism-based. Conditions: in vivo. The arrangement: dose 200 mg/kg, route oral. An outline of the steps:
(§1)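 Male Wistar rats (120–160 g), 5–7 per group, fasted 24 h, given 200 mg/kg orally as aqueous HCl salt formulation (drug/glycerin/HCO-60 1/12/0.05 by weight). Jugular blood taken under ether at 1 or 3 h into citric acid; plasma deproteinized with ethanol (acetone for 5d) and analysed by C18 HPLC at 254 nm. Values recovery-corrected, mean of 6–7 rats.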

Series [2] concerns Rattus norvegicus. Description: Concentration 1 detected in blood of rat 1 hr after an oral dose of 200 mg/kg of the compound; ND is Not Detected. Type of series: ADME, organism-based. Conditions: in vivo. On the set-up: dose 200 mg/kg, route oral. Summed up: as §1
The test system of series [3] is Rattus norvegicus. Description: % recovery from whole blood of 7 wistar rats after an oral dose of the compound. Conditions: in vivo. The format is ADME, organism-based.
In series [4] the test system is Rattus norvegicus. Description: Gastroprotective activity as % protection against stress ulcers in 5 rats after an intraperitoneal dose of 12.5 mg/kg. The format is functional. Summed up: (§2)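 Stress ulcer by restraint and water immersion: male Wistar rats (160–180 g), fasted 24 h, given test compound po or ip as HCl salt in aqueous glycerin/HCO-60 formulation (1/12/0.05 by weight). Vehicle-only controls. After 1 h, restrained in net cage and immersed in 21 °C water for 6 h. Percent ulcer inhibition calculated; five rats per dose.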

Series [5] has as its system Rattus norvegicus. The series is described as follows: Gastroprotective activity as % protection against stress ulcers in 5 rats after an intraperitoneal dose of 25 mg/kg. The format is functional. Summed up: as §2
Series [6] relates to Rattus norvegicus. Description: Gastroprotective activity as % protection against stress ulcers in 5 rats after an intraperitoneal dose of 50 mg/kg. The format is functional. An outline of the steps:
as §2

The subject of series [7] is Rattus norvegicus. The series is described as follows: Gastroprotective activity as % protection against stress ulcers in 5 rats after an oral dose of 100 mg/kg. The format is functional. Summed up: as §2
Series [8] deals with Rattus norvegicus. The series is described as follows: Gastroprotective activity as % protection against stress ulcers in 5 rats after an oral dose of 25 mg/kg. Type of series: functional. An outline of the steps: as §2
For series [9], the system named is Rattus norvegicus. Description: Gastroprotective activity as % protection against stress ulcers in 5 rats after an oral dose of 50 mg/kg. The format is functional. Summed up:
as §2

Series [10] concerns Rattus norvegicus. Description: Concentration 5b detected in blood of rat 1 hr after an oral dose of 200 mg/kg of the compound. On the set-up: dose 200 mg/kg, route oral. The format is ADME, organism-based. As to conditions: in vivo. Summed up:
as §1

Series [11] deals with Rattus norvegicus. The series is described as follows: Concentration 5b detected in blood of rat 3 hr after an oral dose of 200 mg/kg of the compound. Type of series: ADME, organism-based. On the set-up: dose 200 mg/kg, route oral. Conditions: in vivo. Summed up: as §1
Series [12] is described as follows: Solubility in water, tested as a HCl salt. The format is physicochemical. As to conditions: read-out: S. Summed up: (§3)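 HCl salts suspended in excess in water or 10 mM phosphate buffer pH 7.5, sonicated 10 min at 20 °C to saturation, centrifuged; supernatant quantified by HPLC.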
Series [13] is described as follows: Lipid solubility measured as chloroform-water partition coefficient. The format is physicochemical. Summed up: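 Partition between chloroform and 10 mM phosphate buffer pH 7.5 (1:1 volume); drug at 1 mg/mL initially in aqueous phase, shaken 20 min at 20 °C, centrifuged, both phases quantified by HPLC. HCl salts used.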
In series [14] the test system is Rattus norvegicus. Description: % recovery of the compound, compound 1 and compound 6a from whole blood of 7 wistar rats after an oral dose of the compound. As to conditions: in vivo. Type of series: ADME, organism-based.
The subject of the next series is Cavia porcellus. Description: Antiinflammatory activity evaluated as Minimum effective oral dose that inhibits dextran UV erythema in guinea pig. Type of series: functional.
Series [15] has as its system Rattus norvegicus. Description: Antiinflammatory activity evaluated as Minimum effective oral dose that inhibits bradykinin paw edema in rat. Type of series: functional.
In series [16] the test system is Rattus norvegicus. Description: Antiinflammatory activity evaluated as Minimum effective oral dose that inhibits carrageenan paw edema in rat. The format is functional. On the technique in general: In the carrageenan paw model, swelling and tenderness develop within hours.
Series [17] deals with Rattus norvegicus. The series is described as follows: Antiinflammatory activity evaluated as Minimum effective oral dose that inhibits dextran paw edema in rat. The format is functional.
The test system of series [18] is Rattus norvegicus. The series is described as follows: Antiinflammatory activity evaluated as Minimum effective oral dose that inhibits adjuvant arthritis in rats. Type of series: functional. An outline of the steps:
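Adjuvant arthritis: male Sprague-Dawley rats (180–200 g), 8–10 per group, injected in right hind paw with Mycobacterium butyricum powder in corn oil (0.6 mg/0.1 mL). Oral dosing started 1 h after adjuvant, then daily for 18 days; observed 28 days. Minimum effective dose recorded.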

Series [19] can be described thus: Acute toxicity evaluated as oral lethal dose in rat. The format is organism-based. As to conditions: in vivo. Summed up:
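Oral dosing of male Wistar rats (120-140 g), given as HCl salt; LD50 derived from mortality over 7 days.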

Series [20] has as its system Rattus norvegicus. Description: Gastroprotective activity as % protection against stress ulcers in 5 rats after an oral dose of 12.5 mg/kg. Type of series: functional. Summed up: as §2
Series [21] can be described thus: Solubility in phosphate buffer, tested as a HCl salt. The format is physicochemical. An outline of the steps:
as §3

Series [22] concerns Rattus norvegicus. Description: Concentration 5a detected in blood of rat 3 hr after an oral dose of 200 mg/kg of the compound. Type of series: ADME, organism-based. The arrangement: dose 200 mg/kg, route oral. Conditions: in vivo. Summed up:
as §1

The subject of series [23] is Rattus norvegicus. Description: Concentration 6a detected in blood of rat 1 hr after an oral dose of 200 mg/kg of the compound. Type of series: ADME, organism-based. On the set-up: dose 200 mg/kg, route oral. Conditions: in vivo. Summed up:
as §1

Series [24] has as its system Rattus norvegicus. Description: Concentration 6a detected in blood of rat 3 hr after an oral dose of 200 mg/kg of the compound. Type of series: ADME, organism-based. The arrangement: dose 200 mg/kg, route oral. As to conditions: in vivo. Summed up: as §1
In series [25] the test system is Rattus norvegicus. Description: % recovery 1 and compound 6a from whole blood of 7 wistar rats after an oral dose of the compound. Type of series: ADME, organism-based. Conditions: in vivo.
The test system of series [26] is Rattus norvegicus. The series is described as follows: Concentration 5a detected in blood of rat 1 hr after an oral dose of 200 mg/kg of the compound. The format is ADME, organism-based. On the set-up: dose 200 mg/kg, route oral. As to conditions: in vivo. Summed up: as §1

For the molecule `CC(C)C[C@H](NC(=O)[C@@H](O)[C@@H](O)[C@@H](N)CC(=O)O)[C@@H]1Cc2cccc(O)c2C(=O)O1`, the Concentration entry in the series with Rattus norvegicus [1] and in the series with Rattus norvegicus [2] was “Not detected” throughout. This molecule also registered a Recovery in the series on Rattus norvegicus [3] of 50%. Moreover, the Protection in the series with Rattus norvegicus [4] is listed as 78%; with Rattus norvegicus [5] it was 100%; in the series on Rattus norvegicus [6] it was 94%; with Rattus norvegicus [7] it was 17%; in the series with Rattus norvegicus [8], 0%; with Rattus norvegicus [9] it was 0%.
Usually ED50 stands for the dose at which the effect has come halfway, by size or by number of responders. Higher therefore signals a need for a large dose. A word on the LD50: it is the dose expected to kill half of the subjects tested. The low end stands for a more toxic substance, the high end for a less toxic substance. Consider `CCNC1CC(=O)OC1C(O)C(=O)NC(CC(C)C)C1Cc2cccc(O)c2C(=O)O1` (stereo not drawn), for which the Concentration with Rattus norvegicus [10] came to 17.5 µg/mL; in the series with Rattus norvegicus [11] it was 8.3 µg/mL. The solubility in series [12] is more than 100 mg/mL; in [21], 11 mg/mL. This molecule registered a P in [13] of 43. In addition, in the series with Rattus norvegicus [14], the Recovery turned out to be 20%. In addition, the ED50 in the series on Cavia porcellus is 13 mg/kg; in the series with Rattus norvegicus [15] it was 182 mg/kg; in the series on Rattus norvegicus [16], more than 200 mg/kg; in the series on Rattus norvegicus [17], 47 mg/kg. Also, the EDmin in the series on Rattus norvegicus [18] is 20 mg/kg. This molecule also gave a median lethal dose (LD50) in series [19] of 1250 mg/kg. Also, the Protection in the series with Rattus norvegicus [4] worked out at 66%; in the series on Rattus norvegicus [5], 76%; in the series on Rattus norvegicus [6] it was 100%; with Rattus norvegicus [7], 89%; with Rattus norvegicus [20], 33%; in the series with Rattus norvegicus [8] it was 56%. The molecule further had a Protection in the series with Rattus norvegicus [9] of 78%.
For the molecule `COc1ccc2c(c1)c(CC(=O)O)c(C)n2C(=O)c1ccc(Cl)cc1` [INDOMETHACIN], the ED50 with Cavia porcellus was less than 6 mg/kg; in the series with Rattus norvegicus [15] it was more than 25 mg/kg; in the series with Rattus norvegicus [16], 1.3 mg/kg; with Rattus norvegicus [17], more than 25 mg/kg. Also, the EDmin with Rattus norvegicus [18] was determined as 3 mg/kg.
Molecule `CNc1ccccc1` registered a P in series [13] of more than 19.
On to `CNC1CC(=O)OC1C(O)C(=O)NC(CC(C)C)C1Cc2cccc(O)c2C(=O)O1` (stereo not drawn), for which the Concentration in the series on Rattus norvegicus [22] was found to be 1.2 µg/mL; in the series with Rattus norvegicus [23], 3.1 µg/mL; in the series with Rattus norvegicus [24] it was 1.1 µg/mL; in the series with Rattus norvegicus [26], 3.8 µg/mL. Also, the Recovery in the series on Rattus norvegicus [25] was 50%. Further, the solubility in series [12] worked out at 1.5 mg/mL; in series [21], 0.99 mg/mL. Moreover, the P in series [13] amounted to 3750. Also, the Protection in the series with Rattus norvegicus [5] was determined as 33%; in the series with Rattus norvegicus [6], 56%; in the series on Rattus norvegicus [7] it was 66%; in the series on Rattus norvegicus [20], 17%; in the series on Rattus norvegicus [8], 11%; in the series with Rattus norvegicus [9], 56%.
